# ChEMBL document CHEMBL4699542, “Design and synthesis of novel methoxypyridine-derived gamma-secretase modulators” (Bioorg Med Chem, 2020)
# pIC50: −log10 of the molar value.
# Legend:
# [1] = Kinetic aqueous solubility of the compound in pH 7.4 PBS buffer by UV/Visible absorbance analysis; type: physicochemical; conditions: read-out: Kinetic_solubility
# How it was run: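 Kinetic solubility determined in PBS at pH 7.4 by UV/Vis absorbance, reported in μM.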
# Gamma-secretase = assay: Modulation of gamma secretase in human SH-SY5Y cells overexpressing wild type APP751 assessed as inhibition of amyloid beta (35 to 42 residues) formation incubated for overnight by ELISA; type: cell-based
# How it was run: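 SHSY5Y-APP751 cells plated at 75K/well and incubated overnight at 37 °C, then treated 24 h over 10 concentrations ([…]–10 μM, 1:3.16 steps, in duplicate). Medium Aβ42 measured by sandwich ELISA (Aβ35–42 capture, AP-conjugated Aβ1–12 detection, CDP-Star luminescence) against an Aβ42 standard curve.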
# [2] = Metabolic stability in human liver microsomes assessed as parent compound remaining at 1 uM incubated for 30 mins; type: ADME, Microsome; conditions: microsomes, 0.5 h, 1 µM
# How it was run: (§1)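 Test compound at 1 μM incubated 30 min with human, rat or mouse liver microsomes (1 mg/mL); parent remaining expressed as %.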
# [3] = Metabolic stability in rat liver microsomes assessed as parent compound remaining at 1 uM incubated for 30 mins; type: ADME, Microsome; conditions: 0.5 h; how it was run: as §1
# [4] = Metabolic stability in mouse liver microsomes assessed as parent compound remaining at 1 uM incubated for 30 mins; type: ADME, Microsome; conditions: 0.5 h; how it was run: as §1
# Cytochrome P450 3A4 = Cytochrome P450 3A4 (Homo sapiens, UniProt P08684); assay: Inhibition of recombinant CYP3A4 (unknown origin) by fluorescence-based assay; type: ADME
# Cytochrome P450 1A2 = target: T1, Cytochrome P450 1A2 (Homo sapiens, UniProt P05177); assay: Inhibition of recombinant CYP1A2 (unknown origin) by fluorescence-based assay; type: ADME
# T1 sequence (P05177 whole entry): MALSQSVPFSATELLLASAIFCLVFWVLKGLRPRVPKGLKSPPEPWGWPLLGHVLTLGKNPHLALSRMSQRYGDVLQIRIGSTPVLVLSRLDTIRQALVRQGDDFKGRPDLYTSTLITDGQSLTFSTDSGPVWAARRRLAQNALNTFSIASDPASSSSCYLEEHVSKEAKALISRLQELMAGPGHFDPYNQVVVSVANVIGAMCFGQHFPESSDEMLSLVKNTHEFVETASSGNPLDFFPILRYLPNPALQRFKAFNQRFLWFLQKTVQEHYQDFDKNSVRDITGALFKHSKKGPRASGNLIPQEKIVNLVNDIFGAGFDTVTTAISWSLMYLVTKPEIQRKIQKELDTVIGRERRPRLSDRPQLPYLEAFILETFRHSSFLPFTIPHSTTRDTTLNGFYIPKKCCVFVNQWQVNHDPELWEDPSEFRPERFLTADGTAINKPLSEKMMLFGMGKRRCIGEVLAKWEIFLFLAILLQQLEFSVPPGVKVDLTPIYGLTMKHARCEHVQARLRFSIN
# How it was run: (§2)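 Recombinant CYP isoforms (five tested) screened for inhibition in fluorescence-based assays; IC50 in μM.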
# Cytochrome P450 2C9 = Cytochrome P450 2C9 (Homo sapiens, UniProt P11712); assay: Inhibition of recombinant CYP2C9 (unknown origin) by fluorescence-based assay; type: ADME; how it was run: as §2
# Cytochrome P450 2C19 = Cytochrome P450 2C19 (Homo sapiens, UniProt P33261); assay: Inhibition of recombinant CYP2C19 (unknown origin) by fluorescence-based assay; type: ADME; how it was run: as §2
# Cytochrome P450 2D6 = Cytochrome P450 2D6 (Homo sapiens, UniProt P10635); assay: Inhibition of recombinant CYP2D6 (unknown origin) by fluorescence-based assay; type: ADME; how it was run: as §2
# [5] = target: Voltage-gated inwardly rectifying potassium channel KCNH2 (Homo sapiens, UniProt Q12809); assay: Inhibition of human ERG expressed in HEK293 cells by patch clamp assay; type: cell-based
# [6] = Apparent permeability from apical to basolateral membrane in MDCK-MDR1 cells; type: ADME, cell-based, Canis lupus familiaris; conditions: dog
# How it was run: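 Apical-to-basolateral apparent permeability (×10⁻⁶ cm/s) measured across MDR1-MDCK cell monolayers.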
# [7] = Efflux ratio of apparent permeability from basolateral to apical membrane over apical to basolateral membrane in MDCK-MDR1 cells; type: ADME, cell-based, Canis lupus familiaris; conditions: dog
# How it was run: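 Calculated as B-A/A-B apparent permeability ratio across MDR1-MDCK cell monolayers; A-B permeability expressed as ×10⁻⁶ cm/s.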
# [8] = Cmax in CD-1 mouse at 1 mg/kg, iv administered as single dose measured up to 24 hrs; type: ADME, organism-based; design: route intravenous, dose 1 mg/kg, time <=24; conditions: in vivo
# How it was run: (§3)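 Male CD-1 mice, 6–8 weeks old, single dose by tail vein (1 mg/kg, 3% NMP/45% PEG300/12% ethanol/40% water) or oral gavage (5 mg/kg, 5% NMP/95% PEG300). Retro-orbital plasma sampled 0.083 (iv only) to 24 h, n=3/timepoint, and analysed by HPLC/MS/MS. Non-compartmental analysis. Half-life taken from the terminal phase using ≥3 non-zero points after Tmax.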
# [9] = Tmax in CD-1 mouse at 1 mg/kg, iv administered as single dose measured up to 24 hrs; type: ADME, organism-based; conditions: in vivo
# How it was run: (§4)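 Male CD-1 mice, 6–8 weeks old, single tail-vein dose in 3% NMP/45% PEG300/12% ethanol/40% sterile water. Retro-orbital plasma (K3EDTA) taken at 0.083, 0.25, 0.5, 1, 2, 4, 8 and 24 h, n=3/timepoint, analysed by HPLC/MS/MS. Non-compartmental analysis (Model 201, uniform weighting); Tmax read directly from the data.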
# [10] = Half life in CD-1 mouse at 1 mg/kg, iv administered as single dose measured up to 24 hrs; type: ADME, organism-based; conditions: mouse, in vivo, 1 mg/kg, 24 h; how it was run: as §3
# [11] = AUClast in CD-1 mouse at 1 mg/kg, iv administered as single dose measured up to 24 hrs; type: ADME, organism-based; design: route intravenous, dose 1 mg/kg, time <=24; conditions: in vivo; how it was run: as §3
# [12] = AUC infinity in CD-1 mouse at 1 mg/kg, iv administered as single dose measured up to 24 hrs; type: ADME, organism-based; design: route intravenous, dose 1 mg/kg, time <=24; conditions: in vivo; how it was run: as §3
# [13] = Volume of distribution at steady state in CD-1 mouse at 1 mg/kg, iv administered as single dose measured up to 24 hrs; type: ADME, organism-based; conditions: in vivo; how it was run: as §4
# [14] = Ratio of drug concentration in CD-1 mouse brain to plasma at 0.4 mg/kg, iv measured after 1 hr; type: ADME, organism-based
# [15] = Ratio of drug concentration in CD-1 mouse brain to plasma at 5 mg/kg, po measured after 1 hr; type: ADME, organism-based
# How it was run: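 Male CD-1 mice dosed once iv (1 mg/kg) or by oral gavage (5 mg/kg). Brain and plasma collected 1 h post dose (n=3/timepoint). Drug levels by HPLC/MS/MS; brain/plasma ratio calculated from these levels.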
# [16] = Cmax in CD-1 mouse at 5 mg/kg, po administered as single dose measured up to 24 hrs; type: ADME, organism-based; design: route oral, dose 5 mg/kg, time <=24; conditions: in vivo; how it was run: as §3
# [17] = Tmax in CD-1 mouse at 5 mg/kg, po administered as single dose measured up to 24 hrs; type: ADME, organism-based; conditions: in vivo
# How it was run: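 Male CD-1 mice, 6–8 weeks old, single oral gavage dose in 5% NMP/95% PEG300. Plasma (K3EDTA, retro-orbital, under isoflurane) taken at 0.25, 0.5, 1, 2, 4, 8 and 24 h, n=3/timepoint, analysed by HPLC/MS/MS. Non-compartmental extravascular analysis (Model 200); Tmax taken directly from the data.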
# [18] = AUClast in CD-1 mouse at 5 mg/kg, po administered as single dose measured up to 24 hrs; type: ADME, organism-based; design: route oral, dose 5 mg/kg, time <=24; conditions: in vivo; how it was run: as §3
# [19] = Oral bioavailability in CD-1 mouse at 5 mg/kg administered as single dose measured up to 24 hrs; type: ADME, organism-based; conditions: in vivo
# How it was run: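 CD-1 mouse PK after single iv (1 mg/kg) and oral gavage (5 mg/kg) dosing, with plasma sampled to 24 h (n=3/timepoint) and measured by HPLC/MS/MS. F(%) = (AUC0-inf po × Dose iv)/(AUC0-inf iv × Dose po) × 100.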
# Sequence of Cytochrome P450 2C19 (P33261 whole entry): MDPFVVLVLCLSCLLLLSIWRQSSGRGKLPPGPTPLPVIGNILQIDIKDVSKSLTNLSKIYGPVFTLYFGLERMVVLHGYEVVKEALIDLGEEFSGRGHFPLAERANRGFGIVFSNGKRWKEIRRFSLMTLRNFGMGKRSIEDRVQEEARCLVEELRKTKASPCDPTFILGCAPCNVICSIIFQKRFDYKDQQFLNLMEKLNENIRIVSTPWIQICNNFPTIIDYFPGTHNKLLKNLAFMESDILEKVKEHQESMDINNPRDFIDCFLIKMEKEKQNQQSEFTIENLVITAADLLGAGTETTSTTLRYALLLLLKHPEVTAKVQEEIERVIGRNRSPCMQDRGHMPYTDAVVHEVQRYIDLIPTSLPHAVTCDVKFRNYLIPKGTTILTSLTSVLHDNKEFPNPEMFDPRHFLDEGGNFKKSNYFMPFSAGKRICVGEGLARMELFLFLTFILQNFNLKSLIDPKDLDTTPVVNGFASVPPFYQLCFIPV
# Sequence of Voltage-gated inwardly rectifying potassium channel KCNH2 (Q12809 whole entry): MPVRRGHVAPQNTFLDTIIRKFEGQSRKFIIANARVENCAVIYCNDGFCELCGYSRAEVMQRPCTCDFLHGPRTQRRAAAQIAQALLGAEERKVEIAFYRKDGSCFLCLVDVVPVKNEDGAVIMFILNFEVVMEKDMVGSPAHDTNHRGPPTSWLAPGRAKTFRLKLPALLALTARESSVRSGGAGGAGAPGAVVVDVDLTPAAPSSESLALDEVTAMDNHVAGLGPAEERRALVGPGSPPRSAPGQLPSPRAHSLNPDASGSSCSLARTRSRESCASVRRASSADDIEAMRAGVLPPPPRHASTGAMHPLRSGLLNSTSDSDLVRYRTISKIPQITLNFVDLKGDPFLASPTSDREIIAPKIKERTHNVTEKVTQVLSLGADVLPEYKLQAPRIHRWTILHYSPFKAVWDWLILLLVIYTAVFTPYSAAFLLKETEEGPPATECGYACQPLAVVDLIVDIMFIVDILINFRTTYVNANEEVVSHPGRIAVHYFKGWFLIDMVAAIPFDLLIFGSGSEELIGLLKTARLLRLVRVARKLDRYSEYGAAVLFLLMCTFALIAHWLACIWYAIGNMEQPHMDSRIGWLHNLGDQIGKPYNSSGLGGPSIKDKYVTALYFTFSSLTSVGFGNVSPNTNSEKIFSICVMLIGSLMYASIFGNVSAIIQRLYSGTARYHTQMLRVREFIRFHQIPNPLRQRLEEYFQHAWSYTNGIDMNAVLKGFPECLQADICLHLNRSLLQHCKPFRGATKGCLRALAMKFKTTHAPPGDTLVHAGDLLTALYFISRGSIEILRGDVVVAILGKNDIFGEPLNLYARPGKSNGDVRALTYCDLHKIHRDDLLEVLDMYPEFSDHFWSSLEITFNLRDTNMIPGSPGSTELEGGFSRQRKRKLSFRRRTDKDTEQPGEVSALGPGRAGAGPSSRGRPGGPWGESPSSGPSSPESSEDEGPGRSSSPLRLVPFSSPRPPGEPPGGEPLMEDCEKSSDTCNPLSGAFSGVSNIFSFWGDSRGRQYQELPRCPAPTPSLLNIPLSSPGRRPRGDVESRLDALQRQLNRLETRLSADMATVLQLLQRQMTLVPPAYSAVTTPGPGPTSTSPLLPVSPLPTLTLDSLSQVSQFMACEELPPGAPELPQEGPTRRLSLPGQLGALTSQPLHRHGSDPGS
# Sequence of Cytochrome P450 2C9 (P11712 whole entry): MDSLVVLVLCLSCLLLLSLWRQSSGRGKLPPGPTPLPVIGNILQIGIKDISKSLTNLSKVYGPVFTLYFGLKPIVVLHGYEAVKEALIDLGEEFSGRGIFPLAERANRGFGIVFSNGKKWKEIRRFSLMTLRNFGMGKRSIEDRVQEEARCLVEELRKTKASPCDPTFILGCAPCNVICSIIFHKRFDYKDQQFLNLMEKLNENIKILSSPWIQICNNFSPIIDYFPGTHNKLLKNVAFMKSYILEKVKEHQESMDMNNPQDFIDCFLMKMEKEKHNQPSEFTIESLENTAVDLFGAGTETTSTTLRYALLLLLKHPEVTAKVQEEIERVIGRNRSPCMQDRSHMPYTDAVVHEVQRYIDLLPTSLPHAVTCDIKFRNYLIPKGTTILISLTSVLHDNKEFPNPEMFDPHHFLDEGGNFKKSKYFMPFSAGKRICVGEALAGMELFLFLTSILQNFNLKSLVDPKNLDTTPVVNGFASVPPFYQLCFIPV
# Sequence of Cytochrome P450 3A4 (P08684 whole entry): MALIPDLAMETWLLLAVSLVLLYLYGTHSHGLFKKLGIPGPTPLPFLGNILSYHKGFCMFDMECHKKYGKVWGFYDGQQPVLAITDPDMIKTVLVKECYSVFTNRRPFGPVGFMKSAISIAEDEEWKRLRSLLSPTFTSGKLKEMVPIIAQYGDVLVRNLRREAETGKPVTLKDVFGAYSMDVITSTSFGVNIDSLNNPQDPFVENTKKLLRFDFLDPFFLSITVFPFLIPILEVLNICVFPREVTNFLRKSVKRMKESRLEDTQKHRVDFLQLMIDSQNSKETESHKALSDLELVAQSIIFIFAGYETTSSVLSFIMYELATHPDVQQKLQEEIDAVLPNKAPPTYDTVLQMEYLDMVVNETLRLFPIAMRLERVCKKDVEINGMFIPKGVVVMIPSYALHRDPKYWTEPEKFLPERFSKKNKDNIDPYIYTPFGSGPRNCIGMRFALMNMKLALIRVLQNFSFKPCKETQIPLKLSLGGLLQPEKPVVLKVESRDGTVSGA
# Sequence of Cytochrome P450 2D6 (P10635 whole entry): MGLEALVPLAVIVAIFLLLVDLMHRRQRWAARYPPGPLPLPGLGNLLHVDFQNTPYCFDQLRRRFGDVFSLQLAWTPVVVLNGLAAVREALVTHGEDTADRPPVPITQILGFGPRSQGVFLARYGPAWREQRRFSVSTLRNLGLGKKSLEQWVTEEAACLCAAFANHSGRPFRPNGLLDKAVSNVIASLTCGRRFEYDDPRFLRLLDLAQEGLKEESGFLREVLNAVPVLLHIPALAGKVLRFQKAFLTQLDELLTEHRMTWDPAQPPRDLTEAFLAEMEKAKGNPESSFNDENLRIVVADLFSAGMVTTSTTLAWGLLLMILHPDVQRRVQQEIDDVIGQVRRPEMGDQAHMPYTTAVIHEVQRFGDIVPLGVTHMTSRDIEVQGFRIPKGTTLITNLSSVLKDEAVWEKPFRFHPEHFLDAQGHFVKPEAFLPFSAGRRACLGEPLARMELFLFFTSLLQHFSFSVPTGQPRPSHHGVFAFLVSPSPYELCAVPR
SMILES,solubility kinetic [1],pIC50 (Gamma-secretase),Stabilty [2],Stabilty [3],Stabilty [4],pIC50 (Cytochrome P450 3A4),pIC50 (Cytochrome P450 1A2),pIC50 (Cytochrome P450 2C9),pIC50 (Cytochrome P450 2C19),pIC50 (Cytochrome P450 2D6),pIC50 [5],Papp [6],Ratio [7],further results
COc1nc(-c2csc(Nc3c4c(nn3C(C)(C)C)CCCC4)n2)ccc1-n1cnc(C)c1,34 µM,7.15,19%,63%,23%,5.28,5.04,4.33,4.92,< 4.00,5.14,14.8 10^-6 cm/s,0.9,
COc1nc(-c2csc(Nc3c4c(nn3CCF)CCC4)n2)ccc1-n1cnc(C)c1,23 µM,7.19,58%,68%,60%,4.98,< 4.00,< 4.00,4.46,< 4.00,5.54,,,
COc1nc(-c2csc(Nc3c4c(nn3CCO)CCC4)n2)ccc1-n1cnc(C)c1,29 µM,7.12,42%,86%,73%,> 7.30,< 4.00,4.30,5.04,< 4.00,,,,
CCn1nc(C2(C)CC2)cc1Nc1nc(-c2ccc(-n3cnc(C)c3)c(OC)n2)cs1,6.7 µM,7.49,67%,73%,81%,5.39,< 4.00,< 4.00,< 4.00,< 4.00,4.91,18.5 10^-6 cm/s,1.3,Cmax [8]: 0.384 µg/mL; Tmax [9]: 4.98 min; t1/2 [10]: 3.84 h; AUClast [11]: 1.247 µg·h/mL; AUC [12]: 1.378 µg·h/mL; Vdss [13]: 3.609 L/kg; BPR [14]: 0.62; BPR [15]: 0.57; Cmax [16]: 0.592 µg/mL; Tmax [17]: 2 h; AUClast [18]: 3.976 µg·h/mL; F [19]: 63.8%
COc1nc(-c2csc(Nc3c4c(nn3CC(C)(C)O)CCCC4)n2)ccc1-n1cnc(C)c1,22 µM,7.42,12%,57%,78%,,< 4.00,5.05,5.41,< 4.00,,17.5 10^-6 cm/s,,
COc1nc(-c2csc(Nc3c4c(nn3C3CCC3)CCCC4)n2)ccc1-n1cnc(C)c1,30 µM,7.19,9.5%,42%,44%,6.23,< 4.00,6.18,5.80,< 4.00,,,,
